Laboratory results as given in PMC3172365 (Biochemistry, 2011).

Target: T1, E. coli MutL (Escherichia coli, UniProt P23367)
T1 sequence (P23367 1-615): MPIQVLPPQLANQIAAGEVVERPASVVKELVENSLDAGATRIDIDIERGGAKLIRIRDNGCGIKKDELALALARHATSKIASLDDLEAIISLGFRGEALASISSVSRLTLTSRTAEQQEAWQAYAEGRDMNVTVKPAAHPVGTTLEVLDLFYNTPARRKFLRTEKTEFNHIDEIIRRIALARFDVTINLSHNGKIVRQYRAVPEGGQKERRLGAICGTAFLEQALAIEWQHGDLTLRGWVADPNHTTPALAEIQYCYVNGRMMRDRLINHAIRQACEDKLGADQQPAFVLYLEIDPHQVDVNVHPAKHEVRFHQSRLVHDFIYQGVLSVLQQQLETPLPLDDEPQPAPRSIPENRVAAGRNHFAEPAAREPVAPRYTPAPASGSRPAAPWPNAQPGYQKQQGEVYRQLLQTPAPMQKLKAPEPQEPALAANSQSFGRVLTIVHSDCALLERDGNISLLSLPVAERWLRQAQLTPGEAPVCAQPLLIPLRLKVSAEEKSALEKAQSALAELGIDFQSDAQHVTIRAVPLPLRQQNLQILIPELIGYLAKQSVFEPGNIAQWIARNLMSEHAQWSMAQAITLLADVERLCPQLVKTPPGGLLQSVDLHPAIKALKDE
Assay: analytical sedimentation velocity titration
Format: binding
Method in brief: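 Sedimentation velocity at 42,000 rpm and 25°C with purified MutL dialyzed into Buffer M (50 mM potassium phosphate pH 7.4, 50 mM KCl, 0.1 mM EDTA, 1 mM 2-mercaptoethanol) and filtered. Loading was 0.25–3.94 µM monomer, alone or with 1 mM MgCl2 + 35 µM AMPPNP (scanned 230/280 nm), or 1.75 µM dimer with varied AMPPNP (scanned 292 nm). Scans every 2.5 min gave c(s) distributions and weight-average s20,w.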

Nc1ncnc2c1ncn2[C@@H]1O[C@H](COP(=O)(O)OP(=O)(O)NP(=O)(O)O)[C@@H](O)[C@H]1O [AMPPNP]
Kd: 25.6 µM
